# According to ChEMBL document CHEMBL4513216, “Probing the Open Global Health Chemical Diversity Library for Multistage-Active Starting Points for Next-Generation Antimalarials” (ACS Infect Dis, 2020):
# Assay: Toxicity liver stage against HepG2, at 10uM
# Format: cell-based
# Set-up: test concentration 10 uM, cell line HepG2-A16-CD81EGFP
# Conditions: human, HepG2-A16-CD81EGFP cells; read-out: INHIBITION
# Summary of the method: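 Uninfected HepG2-A16-CD81EGFP cells, 3 × 10^3 per well, 1536-well, plated on prespotted compound at 10 μM final, parasite-free screening media added to match infected plates; puromycin 10 μM positive, DMSO 0.5% negative; run in parallel with 48 h PbLuc assay at 37 °C, 5% CO2; viability by CellTiter-Glo luminescence, normalized to controls.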
row,Structure (SMILES),cytotoxicity at 10 µM [%]
1,Cc1cc(NCCN)nc2ccccc12,2.09
2,CC(N)Cc1ccccc1Sc1ccc(O)cc1 (stereo not given),3.76
3,CC(=O)N1CCOC[C@H](OCC(=O)N(C)C)C1,-1.13
4,CN1CCN(CC[C@@H]2CC[C@H](O)[C@@H](C(=O)Nc3ccccc3)O2)CC1,-7.1
5,Cc1ccc(Oc2ncccc2C(=O)N(C)CCCN(C)C)c(C)c1,-1.16
6,Cn1cnc(S(=O)(=O)NCC2CCN(C(=O)Oc3ccccc3)CC2)c1,-11.1
7,CC(=O)N1CC2C[C@]2(NC(=O)c2ccco2)C1 (stereo not given in full),-2.36
8,CS(=O)(=O)N1CC2(CCN(C(=O)c3csnn3)CC2)c2ccccc21,7.88
9,O=C1C[C@H]2[C@@H](CCN2C(=O)c2cscn2)N1Cc1cccnc1,-0.184
10,CN(C)C[C@@H]1C[C@@H]2CN(C(=O)Cc3cccs3)CC[C@@H]2N1C,0.375
11,CCOCC(=O)N1CCC[C@]2(C[C@@H](OCc3ccncc3)CO2)C1,14.5
12,Cc1cccc(CO[C@@H]2C[C@H]3CN(C(=O)c4cnccn4)CCN3C2)n1,-1.79
13,O=C(Cn1ccc2cc(Br)ccc21)NCc1ccc(C(=O)O)cc1,9.6
14,Cc1cc(=O)[nH]c(=O)n1COCc1ccccc1,-12.5
15,COc1cccc(C2CC(=O)Nc3nc(N4CCOCC4)sc32)c1OC (stereo not given),-3.26
16,O=C(Cc1ccccc1)N1CCC2(CC(=O)N(c3ccsc3)C2)C1 (stereo not given),-10.2
17,CCn1ncc2c1C(COCC1CC1)CN(C(=O)c1cccs1)C2 (stereo not given),-7.64
18,CCC(C)NC(=O)N1CCCn2cnc(CO)c2C1 (stereo not given),-9.35
19,CC(=O)Nc1ncc(S(=O)(=O)Nc2cccc(O)c2)s1,8.49
20,Cc1ccc(C(=O)NCc2ccnc(C3CCCOC3)n2)s1 (stereo not given),5.29
21,Cc1noc(C)c1-c1cc(CCC2CN(C(=O)C(C)C)CCO2)ncn1 (stereo not given),4.16
22,Cn1cccc1C(=O)N1CCCC1c1ccc(CN2CCOCC2)cn1 (stereo not given),1.43

row,Structure (SMILES),cytotoxicity at 10 µM [%]
1,O=S1(=O)NC(c2ccnc(N3CCOCC3)n2)=Nc2ccccc21,10.8
2,COCCCNc1ncc(-c2cccc(F)c2)c(-c2nccn2C)n1,8.97
3,O=C(Cn1cnc2cc3c(cc21)OCCCO3)NC1CCCCC1,5.68
4,CCn1ncc(C(=O)NCCc2nc(-c3ccc(C)cc3)n[nH]2)c1C,8
5,COc1cccc(CNCc2cccnc2)c1,-1.13
6,O=C(O)c1ccc(CN2CCC(c3ccnc4ccnn34)CC2)cc1,-29.9
7,Cc1cnc(N)c(C(=O)C2CCN(C(=O)C3CCC3)CC2)c1,-23.1
8,Cc1nnc(Nc2cccc(C3CCN(CCO)CC3)n2)s1,2.37
9,Cc1ccccc1CN(C)C(=O)CCc1nc(-c2nnc[nH]2)no1,-42.1
10,COCCN(C)C(C)Cc1ccccc1OC (stereo not given),-5.34
11,Cc1c(C(=O)O)nnn1-c1cccc2cccnc12,5.31
12,COC(=O)c1cccc(C(=O)N(C)Cc2ccsc2)c1,10.7
13,Cc1nc(-c2ccncc2)nc(N(C)CCc2ccncc2)c1C,11.6
14,O=C(Cn1cccn1)NCC1CCCN(Cc2ccccc2)C1 (stereo not given),-16.2
15,CC(C)Cn1cc(NC(=O)NC(C)(C)c2nccs2)cn1,7.44
16,CC(C)CCC(=O)N1CCN(C(C)c2nnc(CC(C)C)o2)CC1 (stereo not given),-8.82
17,CN(CC(O)C(F)(F)F)C(=O)Nc1cccc(Cn2cccn2)c1 (stereo not given),5.79
18,O=C(NCCc1coc(-c2ccc(F)cc2)n1)NCC1CCOC1 (stereo not given),-1.94
19,Cc1n[nH]c(C2CN(C(=O)CCOCC(F)(F)F)CCO2)n1 (stereo not given),-12.9
20,O=C(Nc1nnc(C(F)F)s1)NC(CCO)c1cccs1 (stereo not given),-3.44
21,CC(=O)Nc1nc(CN2CCCC2Cn2cccn2)cs1 (stereo not given),-14.4
22,CS(=O)(=O)CCn1ccc(NC(=O)CCc2cccc(F)c2)n1,-7.37

row,Structure (SMILES),cytotoxicity at 10 µM [%]
1,O=C(N1CCC(Oc2ccncc2)C1)C1(c2ccccc2F)CC1 (stereo not given),-10.4
2,CC(CN1CCOCC1)N(Cc1ccccc1)Cc1ccncc1 (stereo not given),5.5
3,Cc1nnc2n1CCN(C(C)c1nnc(-c3cccs3)o1)C2 (stereo not given),-11.2
4,COCCOCC(=O)NCCCOC1CCCc2ccccc21 (stereo not given),4.15
5,CC(C)CCC(=O)Nc1ncn(CC(=O)N2CCCCCC2)n1,1.17
6,Cc1cc(CC(=O)NC2CCCN(c3ccccc3F)C2=O)n[nH]1 (stereo not given),1.46
7,Cc1nsc(N2CCCN(C(=O)c3ccc4[nH]ccc4c3)CC2)n1,0.997
8,CC(Cn1cccn1)NS(=O)(=O)Cc1ccc(F)cc1 (stereo not given),7.28
9,NC(=O)C1(CNC(=O)CCc2ccc(Cl)s2)CCOCC1,9.09
10,CC(NC(=O)N(C)Cc1ccncc1)c1nncn1C (stereo not given),2.57
11,Cc1nnc(NC(=O)NC2CCOc3ccccc32)s1 (stereo not given),-13.4
12,COCCNC(=O)[C@@H]1CCO[C@@H]2CCN(c3ccc(C)nn3)C[C@@H]21,-73.2
13,CCOCC1CN(C(=O)c2cscn2)Cc2nnn(CC3CC3)c21 (stereo not given),1.9
14,Cc1ccc(Oc2ncccc2CNC2CCSCC2)cn1,-8.22
15,Cc1[nH]nc(CCC(=O)NCC2COc3ccccc3C2)c1C (stereo not given),-43.4
16,CCCc1nnc(NCCn2nc(C)c(Cl)c2C)o1,1.89
17,CNc1nc(C)c(C(=O)N2CCCCC2CCN2CCOCC2)s1 (stereo not given),-2.06
18,N#Cc1cc2n(n1)CCN(C(=O)CCc1c[nH]c3ccccc13)C2,-9.64
19,Cc1ccc(CNC(=O)c2cc(CN3CCC(O)CC3)on2)s1,-48.5
20,Cc1cnc(C)c(N2CCC(Cc3ccccc3Cl)(C(=O)O)CC2)n1,3.4
21,COc1cc(Cl)cc(C(=O)N2CCC3(CC2)CNC(=O)C3)c1,-18.1
22,CCCc1nc(C(=O)N2CCN(C(=O)c3ccc(OC)cc3)CC2)cs1,-3.07

row,Structure (SMILES),cytotoxicity at 10 µM [%]
1,CCC[C@H]1CN(CCS(C)(=O)=O)C[C@@H]1NC(=O)Cn1cc(C)cn1,2.72
2,CC(=O)N1C[C@H](NS(=O)(=O)N2CCCC2)[C@@H](c2ccc(C)o2)C1,-1.91
3,CCC1(O)CCCN(c2ncnc3c2c(C)nn3C)C1 (stereo not given),2.14
4,c1cn(Cc2ccc(N3CCCN(C4CCCC4)CC3)nc2)cn1,12
5,COc1cccc2ccc(N3CCC(O)(C(=O)O)CC3)nc12,3.13
6,Cc1cc2c(cc1CN1CCCCC1CCn1ccnc1C)OCO2 (stereo not given),3.09
7,CCCn1c(C)c(CC(=O)N(C)CCOC)c2c1CC(C)(C)CC2=O,-16.6
8,O=C(c1cncc(N2CCC(O)(CO)CC2)n1)N1CCCC1,-7.71
9,COCCCn1c(CN2CCCC(O)C2)cnc1S(=O)(=O)C1CCCC1 (stereo not given),-13.5
10,Fc1ccccc1Cc1noc(CN2CCCC(CN3CCCC3)C2)n1 (stereo not given),-12.3
11,CC(=O)N1CCCC1c1csc(Nc2cnccn2)n1 (stereo not given),2.09
12,CCc1cnc(CN2CCC(N(C)Cc3noc(C)n3)C2)o1 (stereo not given),4.92
13,Cc1csc(C2CCCCN2C(=O)c2cc(C3CC3)[nH]n2)n1 (stereo not given),-11.6
14,Cc1cnn(C2CCCN(C(=O)c3ccc(OCC4CC4)nc3)C2)c1 (stereo not given),-4.04
15,CN(C(=O)NCCN1CCOCC1)C1CCN(c2ccccc2)C1=O (stereo not given),-11.6
16,CC(C)c1nn(C)c(N(C)C)c1CNCc1ccc(N(C)C)nc1,-8.42
17,Cc1cc(CN2CCN(C(=O)NC(C)c3ccc(C)o3)CC2)on1 (stereo not given),-8.72
18,CN1CCOC(CNCc2csc(C3CCCCC3)n2)C1 (stereo not given),-8.57
19,Cn1ccc(C(=O)NCc2ccccc2CN2CCCC2)cc1=O,-17.1
20,CN(CC(=O)N1CCCCC1c1nccs1)C1CC1 (stereo not given),10.2
21,Cc1cc(C)n(CC2CCCN2C(=O)c2cnc3n[nH]c(C)c3c2)n1 (stereo not given),-2.61
22,CCc1nc(CN2CCCN(C(=O)COC(C)C)CC2)cs1,-15

row,Structure (SMILES),cytotoxicity at 10 µM [%]
1,Cc1nc(CN2CCOC(c3nc(C(C)C)n[nH]3)C2)oc1C (stereo not given),-7.98
2,CCCc1n[nH]c(C2CN(CCCOc3ccccc3)CCO2)n1 (stereo not given),-0.409
3,Cc1csc(N2CCN(C(=O)CCNc3ncccn3)CC2)n1,-10.1
4,CN(C)[C@@H]1CN(Cc2ccccn2)C[C@H]1c1cn(C)c2ccccc12,-0.73
5,CN(C)CCn1c2c(ccc1=O)CCN(C(=O)c1cccs1)CC2,0.0915
6,Cc1ccc(CN2CCc3ncnc(-c4cccnc4)c3CC2)o1,1.06
7,CCCN(CC(=O)N1CCNCC1)C(=O)c1cccc(Cl)c1,10.7
8,COCC1CC2(CCN(C(=O)c3ccccc3C)CC2)CN1C(C)C (stereo not given),7.77
9,CN(C)C[C@@H]1C[C@@H]2CN(c3ncc(F)cn3)CC[C@@H]2N1C,4.53
10,CCCN1CCC2(C1)c1ccccc1S(=O)(=O)N2C (stereo not given),9.04
11,c1nc2c(c(C3CC3)n1)CCN(CC1CCOC1)CC2 (stereo not given),1.26
12,Cn1ccnc1C(=O)N1CCC2(CCN2CC2CC2)C1 (stereo not given),11.8
13,CN1CCCn2c(nc(CNC(=O)c3nccn3C)cc2=O)C1,4.68
14,CN(C)[C@@H]1CN(C(=O)Cc2ccccc2)[C@@H]2CCCO[C@H]12,3.31
15,Cc1cnc(C(=O)N2C[C@@H]3CN(CC4CCCC4)CCO[C@@H]3C2)cn1,-2.76
16,CN(C)CCNC(=O)c1ccn(-c2ccc3ccccn23)n1,-0.0395
17,COCCN1CCC2(CC1)C(=O)Nc1ccc(C(=O)NC(C)C)cc12,2.02
18,CN1CC2(CCN(Cc3ccoc3)CC2)COc2ccccc2S1(=O)=O,-1.48
19,COCC(=O)NCC1CCC(c2nnc(-c3ccncc3)o2)CC1 (stereo not given),-3.49
20,O=C(CC1CCCCC1)N1C[C@@H]2CC[C@H]1CN(Cc1cccnc1)C2,-0.662
21,CS(=O)(=O)N1C[C@H]2CC[C@@H](C1)N(Cc1cscn1)C2=O,-9.35
22,O=C(C1CCS(=O)(=O)CC1)N1C[C@@H]2CC[C@H]1CN(Cc1ccccc1)C2,-2.22
